# Hits are enriched below; roughly 3.5% of the tested compounds scored in any of these assays.
# STAT3 act: activators of IL-6 induced STAT3 signaling; U3A cells, IL-6 STAT3-luciferase reporter, luminescence; 100% = signal with IL-6 EC80 alone; activation (% of control), % at 5.6 µM; 0.91% of 190,000 active;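 active = activation above the screen-wide mean of compound activation plus 3 SD, cut at about 130% in these data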;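 also: 0% = background luminescence of wells with medium and substrate only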
#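 Material: human STAT1-deficient U3A cells with stable STAT3-luciferase reporter / Probe or stimulus: IL-6 stimulus at 33 ng/mL final / Schedule: 1 h compound pre-exposure, 6 h IL-6 stimulation, 37 °C / Technique: luminescence / Read-out basis: percent of IL-6-only median luminescence / Control set: IL-6-only high control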
# FXIIa inh 1536: factor XIIa (human) inhibition; P00748; purified FXIIa, Boc-QGR-AMC fluorogenic substrate, 2 h; inhibition, % at 5 µM; 0.3% of 220,000 active; in the data active = inhibition above about 40%;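 also: 0% = enzyme with no compound and 100% = blank without enzyme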
# Target sequence (P00748 20-372 limits assumed): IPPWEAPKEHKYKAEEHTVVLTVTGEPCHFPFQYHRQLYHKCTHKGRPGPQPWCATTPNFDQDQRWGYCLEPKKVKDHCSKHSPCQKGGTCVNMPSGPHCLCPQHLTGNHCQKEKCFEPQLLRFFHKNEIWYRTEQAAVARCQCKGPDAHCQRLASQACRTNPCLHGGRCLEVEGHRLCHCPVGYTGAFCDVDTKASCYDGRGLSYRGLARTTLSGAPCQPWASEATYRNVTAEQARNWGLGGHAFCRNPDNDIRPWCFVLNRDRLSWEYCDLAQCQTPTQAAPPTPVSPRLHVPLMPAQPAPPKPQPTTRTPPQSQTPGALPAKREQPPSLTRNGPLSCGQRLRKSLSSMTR
# Target sequence (P00748 373-615 limits assumed): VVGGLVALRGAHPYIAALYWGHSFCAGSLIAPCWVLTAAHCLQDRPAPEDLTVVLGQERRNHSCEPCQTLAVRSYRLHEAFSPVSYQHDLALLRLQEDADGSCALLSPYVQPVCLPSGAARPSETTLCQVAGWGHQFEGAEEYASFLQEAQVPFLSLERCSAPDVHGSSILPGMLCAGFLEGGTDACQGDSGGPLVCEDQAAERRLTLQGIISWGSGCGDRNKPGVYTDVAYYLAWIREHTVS
# KLK5 inh: kallikrein 5 (human) inhibition | Q9Y337 | recombinant hK5, fluorogenic AMC substrate cleavage | inhibition, % at 5 µM | 0.59% of 210,000 active | AID 873;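 active = inhibition of 40% or more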;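 also: 0% = enzyme controls without compound and 100% = no-enzyme blanks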
# thrombin 1536: thrombin (human) inhibition. 0.26% of 220,000 active. inhibition, % at 5 µM. P00734. alpha-thrombin, Boc-VPR-AMC fluorogenic substrate cleavage;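 active = inhibition at or above 40%; inactive = inhibition below 40%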;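 also: 0% = enzyme with no compound and 100% = wells without enzyme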
#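 System: human alpha-thrombin protein; Compound dosing: one concentration per compound, 5 µM, with 0.2% DMSO; Timing: reaction at room temperature; Technique: AMC fluorescence, 355/460 nm; Controls: enzyme without compound as high, wells lacking enzyme as low.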
# AHR activator: activates the human aryl hydrocarbon receptor; P35869; AHR-responsive luciferase reporter cells, luminescence; activation, % at 5 µM; 2.5% of 320,000 active; AID 2796; in the data active = activation above about 47%;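 also: 0% = vehicle wells and 100% = reference agonist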
# FXIa inh: blocks human coagulation factor XIa protease activity. purified FXIa, Boc-Glu-Ala-Arg-AMC fluorogenic substrate. inhibition, % at 5 µM. 0.14% of 220,000 active. P03951. AID 798;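 active = inhibition of at least 40%; inactive = inhibition below 40%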;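 also: fluorescence of freed AMC excited at 355 nm; 0% = enzyme without compound and 100% = no enzyme blank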
# AHR act cf: confirmation of human aryl hydrocarbon receptor activators; human cells, AHR-responsive luciferase reporter, luminescence; 87% of 2,300 active; activation, % at 9 µM; shares compounds with AHR activator; AID 2845; in the data active = activation above about 49%;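 also: HepG2 hepatoma cells carrying a DRE-driven firefly luciferase reporter; 0% = vehicle wells and 100% = reference agonist wells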
# PXR counter: counter-screen for AHR activators: human PXR activators; shares compounds with AHR activator; cell-based PXR reporter, luciferase luminescence; activation, % at 11.6 µM; 88% of 2,300 active; AID 434939; in the data active = activation above about 11%;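 also: human hepatoma DPX-2 cells expressing full-length human PXR; 0% = DMSO and 100% = reference agonist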
# An asterisk follows results filed as active; nt = no result given.
SMILES,STAT3 act,FXIIa inh 1536,KLK5 inh,thrombin 1536,AHR activator,FXIa inh,AHR act cf,PXR counter
O=C(CN1CCCC1)Nc1nnc(-c2cccs2)s1,100,12,-14,-7,126*,4,125*,16*
Cc1cccc2nc(C(=O)Nc3cc(Cl)ccc3-n3cncn3)cn12,nt,nt,nt,nt,88*,nt,88*,30*
Cc1[nH]c2ccccc2c1C(=O)/C=C\c1ccccc1Cl,108,6,-5,-9,157*,1,112*,78*
O=C(/C=C/c1cccs1)Nc1cccc(NC(=O)/C=C/c2cccs2)n1,105,4,-4,-15,25,-3,nt,nt
Cc1ccc(C(=O)NNC(=O)c2ccccc2-n2cccc2)cc1,97,10,10,-7,45,1,nt,nt
CC(C)CN=c1cc(-c2ccccc2)oc2ccc(Cl)cc12,94,20,-1,16,7,2,nt,nt
c1ccc(-c2nc3nc4ccccc4nc3n2Cc2ccco2)cc1,111,10,-3,-1,99*,3,71*,20*
OC1CCN(c2c3c(nc4cc(-c5ccc(F)cc5)nn24)CCC3)CC1,85,-19,-1,-14,2,-9,nt,nt
CC(=O)c1ccc(NC(=O)C(C)OC(=O)C2CCN(c3ccc(C(F)(F)F)cn3)CC2)cc1 (stereo unspecified),nt,nt,nt,nt,1,nt,nt,nt
CCCc1cc(=O)oc2cc(OCC(=O)NCc3cccs3)ccc12,92,3,-24,-4,87*,-2,45,44*
Cc1cc(C)n2nc(-c3sccc3-n3cccc3)cc2n1,100,19,-20,2,93*,7,55*,61*
C=CCOC(=O)C1=C[C@@H](c2cn(C(C)=O)c3ccccc23)C[C@@H](OCCCCO)O1,nt,8,1,-1,7,1,nt,nt
COC/C=C/C1=CC2=CC(=O)C(C)(OC(=O)c3cnc4ccccc4n3)C(=O)C2=CO1 (stereo unspecified),nt,nt,nt,nt,6,nt,nt,nt
O=C(CCl)N1CCN2C(=O)c3ccccc3C12c1ccc(Cl)cc1 (stereo unspecified),106,1,-7,2,1,-5,nt,nt
CC(C)(CO)CNC(=O)CCc1nnc(-c2ccc(-c3ccccc3)cc2)o1,nt,nt,nt,nt,-10,nt,nt,nt
O=C(Nc1nccs1)c1sc2cc(Cl)ccc2c1Cl,130,-9,3,-4,80*,-8,110*,18*
COc1ccc(-c2cc(C(=O)N3CCN(S(=O)(=O)c4ccc(C)cc4)CC3)[nH]n2)cc1,nt,nt,nt,nt,111*,nt,2,13*
COc1ccc(NC(=O)c2ccc(Cl)nc2)cc1S(=O)(=O)N1CCOCC1,nt,nt,nt,nt,92*,nt,102*,21*
COc1ccc(OC)c(S(=O)(=O)NCc2ccccc2)c1,99,18,-4,3,0,7,nt,nt
O=C(CSc1nc2ccccc2[nH]1)c1ccc2c(c1)OCO2,94,4,-21,0,13,-7,nt,nt
Cc1nc(N)sc1C(=O)Nc1ccccc1,104,17,11,1,105*,-1,46,23*
Cc1ccc2nc(SCC(=O)c3ccc(Cl)s3)[nH]c2c1,88,16,1,5,86*,5,45,46*
N#CC1(c2ccccc2)CCN(S(=O)(=O)c2ccc(OC(F)(F)F)cc2)CC1,nt,nt,nt,nt,2,nt,nt,nt
CC(=O)Nc1ccc(/C=N/Nc2nc3ccccc3[nH]2)cc1,102,4,-4,-4,157*,-3,107*,13*
COc1cc(/C=N/Nc2nc3ccccc3[nH]2)cc(OC)c1O,81,11,-9,-7,81*,0,17,6
SMILES,STAT3 act,FXIIa inh 1536,KLK5 inh,thrombin 1536,AHR activator,FXIa inh,AHR act cf,PXR counter
O=c1cc(-c2ccc(O)c(O)c2)oc2cc(O)c(C3OC(CO)C(O)C(O)C3O)c(O)c12 (stereo unspecified),nt,7,2,-1,0,-2,nt,nt
COc1ccc(NC(=O)CSc2c3c(nc4ccccc24)CCCC3)c(OC)c1,110,-2,-10,-4,2,-5,nt,nt
COc1ccc(C(=O)NCCc2c[nH]c3ccccc23)cc1OC,nt,nt,nt,nt,9,nt,nt,nt
Cc1cc(Br)ccc1NC(=O)c1sc2ncnc(N3CCN(c4ccccn4)CC3)c2c1C,nt,nt,nt,nt,80*,nt,91*,19*
CSc1nsc(SCC(=O)Nc2nc3ccccc3s2)n1,91,3,-24,-4,80*,-1,53*,13*
COC(=O)C1=C2SCC(=O)N2C(N)=C(C#N)C1,nt,5,-5,2,-1,-4,nt,nt
O=C(Nc1ccc(Cl)c(Cl)c1)c1ccc(Cl)c(Cl)c1,nt,3,0,-3,168*,0,159*,33*
CCOC(=O)CCCCCN(Cc1ccccc1)S(=O)(=O)c1ccc([N+](=O)[O-])cc1,106,-3,-3,-9,92*,-11,2,27*
Cn1/c(=N\NC(=O)c2ccccc2Cl)sc2ccccc21,110,3,4,-2,136*,-8,126*,53*
COc1ccc(C(=O)N/C(=C\c2cn(C)c3ccccc23)C(=O)OCC(C)C)cc1,105,11,-8,-7,90*,4,60*,137*
OCC[C@@H]1C[C@H](O)[C@@H](O)[C@]2(Cc3ccccc3CO2)O1,nt,nt,nt,nt,-1,nt,nt,nt
O=C(CC(=O)N/N=C/c1ccc(O)cc1)N/N=C/c1ccc(O)cc1,nt,9,7,4,0,4,nt,nt
COc1ccc2c(c1)C(=NNc1ccc(C(=O)O)cc1)c1cc(OC)ccc1-2,nt,nt,nt,nt,86*,nt,108*,11*
CCCOc1ccc(-c2nc(C#N)c(NCCCn3ccnc3)o2)cc1,94,4,-23,1,22,-3,nt,nt
CCCc1nn(C)c(C(=O)Nc2cccc3ccccc23)c1Cl,103,4,-4,-9,93*,-12,74*,nt
Cc1c(C(=O)N2c3ccccc3CC2C)oc2ccccc12 (stereo unspecified),nt,nt,nt,nt,85*,nt,74*,28*
O=C(Nc1ccnc(-c2cccnc2)n1)c1ccccc1Cl,84,13,10,2,136*,4,37,17*
Cc1nc(-c2cccnc2)sc1C(=O)Nc1ccc(Cl)cc1,84,8,2,-4,124*,0,112*,13*
O=C(O)c1nn(CCOc2cccc(Br)c2)c(=O)c2ccccc12,nt,nt,nt,nt,0,nt,nt,nt
CCc1ccccc1NC(=O)c1cc(C2CC2)on1,nt,10,-5,-6,0,-1,nt,nt
C=CCN1C(=O)CS/C1=N\S(=O)(=O)c1ccc(Cl)cc1,104,-3,-8,-6,0,-1,nt,nt
Nc1cc2c3c(cccc3c1)C(=O)N(CCN1CCCC1)C2=O,nt,13,3,-3,142*,7,201*,nt
COc1ccc(C(=O)N/N=C/c2ccc(OC)c(CN3CCN(c4ccc(F)cc4)CC3)c2)cc1,107,10,-9,-2,3,7,nt,nt
O=C1OC(Nc2ccc(Br)cc2F)c2ccccc21 (stereo unspecified),101,14,-10,3,3,8,nt,nt
Nc1nonc1-n1nnc(C(=O)N/N=C/c2cccc(Cl)c2)c1-c1cccs1,nt,nt,nt,nt,6,nt,nt,nt
Cc1cccc(C)c1OCCCn1ccnc1,nt,nt,nt,nt,136*,nt,36,16*

# Bioassay records deposited in PubChem by several laboratories.
